# ChEMBL document CHEMBL2021777 (J Med Chem, 2012)
# Activity calls are given as the source filed them. The rule behind the calls is not given here.
# Experiments:
# [1] = molecular target: Acetylcholine receptor; alpha1/beta1/delta/gamma (Homo sapiens) (UniProt P02708+P07510+P11230+Q07001); assay: Agonist activity at human alpha1beta1gammadelta nAChR expressed in TE671/RD cells at 10 uM by 86Rb+ flux assay; format: functional, cell-based
# In short: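 Human clonal TE671/RD cells endogenously express muscle-type α1*-nAChRs (α1, β1, γ, δ). Cells were kept at low passage (1−26 from frozen stocks). Function was read as 86Rb+ efflux, with agonist and antagonist modes tested up to 10 μM.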
# Rattus norvegicus = species on record: Rattus norvegicus; assay: Displacement of radioligand from benzodiazepine receptor in rat brain; format: tissue-based; conditions: concentration not given here
# [2] = molecular target: Sodium-dependent noradrenaline transporter (Homo sapiens) (UniProt P23975); assay: Displacement of [3H]Nisoxetine from NET at 10 uM
# [3] = molecular target: Alpha-1D adrenergic receptor (Homo sapiens) (UniProt P25100); assay: Inhibition of alpha1D adrenergic receptor at 10 uM by radioligand displacement assay
# Sequence of Alpha-1D adrenergic receptor (Homo sapiens) (P25100 whole entry): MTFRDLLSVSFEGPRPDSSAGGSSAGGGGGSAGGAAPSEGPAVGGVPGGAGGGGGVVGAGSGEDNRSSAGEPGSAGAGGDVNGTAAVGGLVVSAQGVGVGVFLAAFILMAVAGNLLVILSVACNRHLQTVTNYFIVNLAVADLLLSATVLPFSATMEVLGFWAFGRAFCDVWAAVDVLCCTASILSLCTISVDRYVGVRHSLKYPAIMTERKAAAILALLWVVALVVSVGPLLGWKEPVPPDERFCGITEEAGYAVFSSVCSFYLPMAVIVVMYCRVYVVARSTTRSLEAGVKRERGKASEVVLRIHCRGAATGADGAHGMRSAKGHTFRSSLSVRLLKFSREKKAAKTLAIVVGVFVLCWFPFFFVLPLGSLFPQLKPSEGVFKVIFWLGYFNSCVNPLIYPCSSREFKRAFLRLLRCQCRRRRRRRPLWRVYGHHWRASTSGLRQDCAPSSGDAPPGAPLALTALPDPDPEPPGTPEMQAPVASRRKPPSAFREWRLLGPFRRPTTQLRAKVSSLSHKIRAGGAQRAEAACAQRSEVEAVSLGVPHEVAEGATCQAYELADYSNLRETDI
# Cytochrome P450 2C9 = Cytochrome P450 2C9 (Homo sapiens, UniProt P11712); assay: Inhibition of CYP2C9 up to 10 uM; format: ADME
# Sequence of Cytochrome P450 2C9 (P11712 whole entry, canonical isoform): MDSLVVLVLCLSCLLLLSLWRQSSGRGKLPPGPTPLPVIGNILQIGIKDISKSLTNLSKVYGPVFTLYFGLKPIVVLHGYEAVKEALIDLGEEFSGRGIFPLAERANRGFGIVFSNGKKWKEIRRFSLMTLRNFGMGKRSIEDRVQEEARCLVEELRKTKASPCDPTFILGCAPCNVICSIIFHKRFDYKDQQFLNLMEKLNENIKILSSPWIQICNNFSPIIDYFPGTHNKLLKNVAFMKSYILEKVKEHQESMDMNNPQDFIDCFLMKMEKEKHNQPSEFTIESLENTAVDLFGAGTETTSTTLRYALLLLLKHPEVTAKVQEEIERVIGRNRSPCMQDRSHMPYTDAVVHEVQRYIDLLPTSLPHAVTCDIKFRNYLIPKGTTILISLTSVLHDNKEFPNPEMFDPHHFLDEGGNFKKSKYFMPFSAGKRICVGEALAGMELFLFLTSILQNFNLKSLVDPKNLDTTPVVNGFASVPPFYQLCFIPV
# In short: (§1)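 Percent inhibition of CYP isoforms (CYP1A, CYP2C9, CYP2C19, CYP2D6, CYP3A; CYP1A2 reported) with test compound at concentrations up to 10 μM.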
# [4] = molecular target: T1, Alpha-1B adrenergic receptor (Homo sapiens) (UniProt P35368); assay: Displacement of [3H]Prazosin from alpha1B adrenergic receptor at 10 uM
# T1 sequence (whole entry): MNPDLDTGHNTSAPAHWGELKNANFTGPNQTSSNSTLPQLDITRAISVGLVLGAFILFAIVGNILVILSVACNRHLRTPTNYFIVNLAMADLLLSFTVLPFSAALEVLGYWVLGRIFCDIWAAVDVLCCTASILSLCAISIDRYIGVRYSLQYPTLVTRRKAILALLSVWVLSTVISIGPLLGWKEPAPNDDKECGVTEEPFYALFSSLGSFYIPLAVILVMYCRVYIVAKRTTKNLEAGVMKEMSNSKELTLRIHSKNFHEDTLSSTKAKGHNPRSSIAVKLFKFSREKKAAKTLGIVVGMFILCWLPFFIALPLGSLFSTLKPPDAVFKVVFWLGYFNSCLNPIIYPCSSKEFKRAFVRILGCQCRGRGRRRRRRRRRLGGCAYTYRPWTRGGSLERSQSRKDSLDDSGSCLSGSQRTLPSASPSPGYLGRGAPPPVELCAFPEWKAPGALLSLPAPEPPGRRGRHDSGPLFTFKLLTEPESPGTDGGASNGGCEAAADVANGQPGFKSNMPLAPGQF
# [5] = molecular target: Histamine H1 receptor (Homo sapiens) (UniProt P35367); assay: Displacement of [3H]Pyrilamine from H1 histamine receptor at 10 uM
# Sequence of Histamine H1 receptor (Homo sapiens) (P35367 whole entry): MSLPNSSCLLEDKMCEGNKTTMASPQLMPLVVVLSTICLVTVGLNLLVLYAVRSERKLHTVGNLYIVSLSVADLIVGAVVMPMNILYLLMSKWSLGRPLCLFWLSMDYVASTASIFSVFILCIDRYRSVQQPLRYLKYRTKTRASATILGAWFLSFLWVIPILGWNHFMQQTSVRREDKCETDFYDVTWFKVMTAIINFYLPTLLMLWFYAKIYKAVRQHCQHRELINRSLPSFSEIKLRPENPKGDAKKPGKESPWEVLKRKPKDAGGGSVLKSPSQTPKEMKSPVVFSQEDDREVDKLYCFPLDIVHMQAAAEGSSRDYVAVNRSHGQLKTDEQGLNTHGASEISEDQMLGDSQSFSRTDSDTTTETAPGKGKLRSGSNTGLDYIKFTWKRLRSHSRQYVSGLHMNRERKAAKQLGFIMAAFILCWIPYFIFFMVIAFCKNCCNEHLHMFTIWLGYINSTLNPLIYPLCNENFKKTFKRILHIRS
# [6] = molecular target: Neuronal acetylcholine receptor; alpha4/beta4 (Rattus norvegicus, UniProt P09483+P12392); assay: Displacement of [3H] epibatidine from rat alpha4beta4 nAChR by beta scintillation counting; format: protein-complex assay
# [7] = molecular target: T2, Muscarinic acetylcholine receptor M5 (Homo sapiens) (UniProt P08912); assay: Displacement of [3H]QNB from M5 receptor at 10 uM
# T2 sequence (whole entry): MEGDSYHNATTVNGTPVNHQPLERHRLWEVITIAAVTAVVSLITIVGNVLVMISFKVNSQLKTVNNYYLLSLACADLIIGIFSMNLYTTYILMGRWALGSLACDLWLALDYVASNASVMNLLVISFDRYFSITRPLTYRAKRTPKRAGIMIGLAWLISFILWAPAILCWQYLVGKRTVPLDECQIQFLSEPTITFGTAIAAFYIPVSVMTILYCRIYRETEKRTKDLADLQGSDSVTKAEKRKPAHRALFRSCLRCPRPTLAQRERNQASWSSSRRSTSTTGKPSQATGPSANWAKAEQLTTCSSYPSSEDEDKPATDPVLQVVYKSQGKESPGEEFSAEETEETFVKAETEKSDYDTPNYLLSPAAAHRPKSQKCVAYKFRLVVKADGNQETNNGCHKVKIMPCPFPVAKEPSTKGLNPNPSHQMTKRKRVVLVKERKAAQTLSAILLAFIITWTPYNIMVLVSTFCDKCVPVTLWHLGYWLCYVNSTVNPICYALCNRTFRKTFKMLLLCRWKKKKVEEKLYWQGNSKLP
# [8] = molecular target: T3, 5-hydroxytryptamine receptor 2C (Homo sapiens) (UniProt P28335); assay: Displacement of [3H]Mesulergine from 5-HT2C at 10 uM
# T3 sequence (whole entry): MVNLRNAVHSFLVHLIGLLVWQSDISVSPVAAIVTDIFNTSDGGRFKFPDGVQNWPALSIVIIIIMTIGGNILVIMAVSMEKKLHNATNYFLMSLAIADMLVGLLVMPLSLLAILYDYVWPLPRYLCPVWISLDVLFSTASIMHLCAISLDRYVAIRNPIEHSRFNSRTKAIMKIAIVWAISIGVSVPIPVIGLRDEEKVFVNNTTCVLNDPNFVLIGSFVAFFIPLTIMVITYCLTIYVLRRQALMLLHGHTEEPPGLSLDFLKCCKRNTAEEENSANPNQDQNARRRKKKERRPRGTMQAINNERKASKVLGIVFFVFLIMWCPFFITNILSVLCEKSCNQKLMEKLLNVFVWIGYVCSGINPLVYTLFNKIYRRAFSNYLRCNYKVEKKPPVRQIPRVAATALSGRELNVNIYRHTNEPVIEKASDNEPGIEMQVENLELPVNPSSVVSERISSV
# [9] = Inhibition of CYP1A up to 10 uM; format: ADME; in short: as §1
# [10] = Displacement of [3H]PK11195 from PBR at 10 uM
# [11] = molecular target: Vasopressin V1a receptor (Homo sapiens) (UniProt P37288); assay: Displacement of radioligand from Vasopressin V1A receptor; conditions: concentration not given here
# Sequence of Vasopressin V1a receptor (Homo sapiens) (P37288 whole entry, looked up): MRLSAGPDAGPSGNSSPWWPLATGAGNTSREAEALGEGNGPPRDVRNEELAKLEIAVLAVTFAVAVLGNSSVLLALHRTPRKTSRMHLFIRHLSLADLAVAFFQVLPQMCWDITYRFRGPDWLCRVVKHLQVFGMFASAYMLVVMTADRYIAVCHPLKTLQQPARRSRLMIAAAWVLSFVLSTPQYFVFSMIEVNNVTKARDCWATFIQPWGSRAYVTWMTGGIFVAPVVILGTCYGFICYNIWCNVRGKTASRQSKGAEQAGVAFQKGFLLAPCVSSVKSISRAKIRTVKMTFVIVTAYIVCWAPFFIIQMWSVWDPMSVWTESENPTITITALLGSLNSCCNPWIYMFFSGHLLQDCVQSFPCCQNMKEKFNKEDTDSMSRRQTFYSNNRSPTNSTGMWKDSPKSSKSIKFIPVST
# Mus musculus = assay: Antidepressant activity in BALB/cJ mouse assessed as decrease in immobility at 3 mg/kg, po administered 30 mins prior to testing measured for 6 mins by forced swim test; format: functional, organism-based; set-up: dose 3 mg/kg
# In short: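 Male BALB/cJ mice, 8−10 weeks old, housed four per cage on a 12 h light−dark cycle. Drug in injectable water was given by oral gavage (10 mL/kg). After 30 min, each mouse was placed in a glass cylinder with 12 cm of ~23 °C water, and floating immobility was timed over a 6 min trial. Analysis was by ANOVA with Fisher's PLSD post hoc test.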
# [12] = molecular target: 5-hydroxytryptamine receptor 1D (Homo sapiens) (UniProt P28221); assay: Displacement of [3H][…] from 5-HT1D at 10 uM
# [13] = molecular target: Metabotropic glutamate receptor 5 (Homo sapiens) (UniProt P41594); assay: Displacement of [3H]MPEP from mGluR5 at 10 uM
# Sequence of Metabotropic glutamate receptor 5 (Homo sapiens) (P41594 21-1212 limits assumed): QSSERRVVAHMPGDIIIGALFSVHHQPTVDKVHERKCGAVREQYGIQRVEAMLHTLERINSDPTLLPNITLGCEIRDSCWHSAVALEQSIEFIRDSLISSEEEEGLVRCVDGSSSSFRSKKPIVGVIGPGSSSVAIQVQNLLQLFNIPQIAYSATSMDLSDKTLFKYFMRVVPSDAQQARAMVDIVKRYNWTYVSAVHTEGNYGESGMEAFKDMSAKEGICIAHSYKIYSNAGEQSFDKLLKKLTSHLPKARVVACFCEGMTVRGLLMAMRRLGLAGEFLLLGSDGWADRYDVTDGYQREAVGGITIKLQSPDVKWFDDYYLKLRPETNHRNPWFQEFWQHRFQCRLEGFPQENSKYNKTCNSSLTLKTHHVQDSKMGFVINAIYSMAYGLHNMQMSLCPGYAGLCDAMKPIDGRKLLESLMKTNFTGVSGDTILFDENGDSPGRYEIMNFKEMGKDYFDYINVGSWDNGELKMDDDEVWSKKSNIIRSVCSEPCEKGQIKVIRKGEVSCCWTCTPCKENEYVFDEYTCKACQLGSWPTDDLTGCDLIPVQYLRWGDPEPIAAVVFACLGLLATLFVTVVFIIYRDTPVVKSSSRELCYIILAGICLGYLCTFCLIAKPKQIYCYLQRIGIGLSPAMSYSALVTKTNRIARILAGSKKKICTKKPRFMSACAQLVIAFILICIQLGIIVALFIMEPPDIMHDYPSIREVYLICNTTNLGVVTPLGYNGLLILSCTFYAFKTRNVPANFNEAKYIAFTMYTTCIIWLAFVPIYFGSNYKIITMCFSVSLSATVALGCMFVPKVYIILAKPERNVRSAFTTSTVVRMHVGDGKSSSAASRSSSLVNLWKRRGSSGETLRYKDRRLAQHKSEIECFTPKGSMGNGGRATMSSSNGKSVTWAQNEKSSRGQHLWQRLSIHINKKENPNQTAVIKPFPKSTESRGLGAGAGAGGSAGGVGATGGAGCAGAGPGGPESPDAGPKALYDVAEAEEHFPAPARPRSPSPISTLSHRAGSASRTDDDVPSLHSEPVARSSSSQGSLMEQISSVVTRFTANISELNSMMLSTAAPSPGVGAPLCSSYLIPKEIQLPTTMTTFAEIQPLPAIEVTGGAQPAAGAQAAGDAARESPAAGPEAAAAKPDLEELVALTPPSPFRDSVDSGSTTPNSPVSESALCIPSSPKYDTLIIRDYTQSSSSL
# [14] = molecular target: Cannabinoid receptor 1 (Homo sapiens) (UniProt P21554); assay: Displacement of [3H]CP55940 from CB1 receptor at 10 uM
# Sequence of Cannabinoid receptor 1 (Homo sapiens) (P21554 whole entry): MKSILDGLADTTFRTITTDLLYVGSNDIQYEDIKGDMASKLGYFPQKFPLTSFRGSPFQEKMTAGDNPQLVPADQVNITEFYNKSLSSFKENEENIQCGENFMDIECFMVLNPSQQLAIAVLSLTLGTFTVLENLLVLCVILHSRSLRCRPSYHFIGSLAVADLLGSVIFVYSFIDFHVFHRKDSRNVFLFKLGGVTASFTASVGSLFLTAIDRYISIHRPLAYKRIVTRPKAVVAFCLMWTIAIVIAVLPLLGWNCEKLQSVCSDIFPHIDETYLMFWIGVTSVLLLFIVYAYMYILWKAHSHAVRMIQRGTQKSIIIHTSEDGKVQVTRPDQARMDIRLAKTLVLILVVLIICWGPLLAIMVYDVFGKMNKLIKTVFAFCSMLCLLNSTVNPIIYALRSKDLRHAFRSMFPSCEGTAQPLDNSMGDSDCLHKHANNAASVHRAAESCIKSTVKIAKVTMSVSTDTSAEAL
# [15] = molecular target: 5-hydroxytryptamine receptor 2A (Homo sapiens) (UniProt P28223); assay: Displacement of [3H]Ketanserin from 5-HT2A at 10 uM
# Sequence of 5-hydroxytryptamine receptor 2A (Homo sapiens) (P28223 whole entry): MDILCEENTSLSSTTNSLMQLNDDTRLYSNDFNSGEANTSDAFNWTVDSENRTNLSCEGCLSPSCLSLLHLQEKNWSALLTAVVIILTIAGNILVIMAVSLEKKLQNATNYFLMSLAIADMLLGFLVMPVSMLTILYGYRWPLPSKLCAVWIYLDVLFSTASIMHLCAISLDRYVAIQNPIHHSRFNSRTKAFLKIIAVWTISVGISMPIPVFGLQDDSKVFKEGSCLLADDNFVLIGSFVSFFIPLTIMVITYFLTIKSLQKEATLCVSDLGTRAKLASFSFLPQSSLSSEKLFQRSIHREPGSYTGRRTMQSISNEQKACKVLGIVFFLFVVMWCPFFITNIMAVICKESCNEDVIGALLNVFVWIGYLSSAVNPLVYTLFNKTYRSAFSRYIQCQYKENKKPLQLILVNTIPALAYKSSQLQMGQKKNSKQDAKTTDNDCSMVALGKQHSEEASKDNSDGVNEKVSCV
# [16] = molecular target: Sodium-dependent serotonin transporter (Homo sapiens) (UniProt P31645); assay: Displacement of [3H]Citalopram from SERT at 10 uM
# Sequence of Sodium-dependent serotonin transporter (Homo sapiens) (P31645 whole entry, looked up): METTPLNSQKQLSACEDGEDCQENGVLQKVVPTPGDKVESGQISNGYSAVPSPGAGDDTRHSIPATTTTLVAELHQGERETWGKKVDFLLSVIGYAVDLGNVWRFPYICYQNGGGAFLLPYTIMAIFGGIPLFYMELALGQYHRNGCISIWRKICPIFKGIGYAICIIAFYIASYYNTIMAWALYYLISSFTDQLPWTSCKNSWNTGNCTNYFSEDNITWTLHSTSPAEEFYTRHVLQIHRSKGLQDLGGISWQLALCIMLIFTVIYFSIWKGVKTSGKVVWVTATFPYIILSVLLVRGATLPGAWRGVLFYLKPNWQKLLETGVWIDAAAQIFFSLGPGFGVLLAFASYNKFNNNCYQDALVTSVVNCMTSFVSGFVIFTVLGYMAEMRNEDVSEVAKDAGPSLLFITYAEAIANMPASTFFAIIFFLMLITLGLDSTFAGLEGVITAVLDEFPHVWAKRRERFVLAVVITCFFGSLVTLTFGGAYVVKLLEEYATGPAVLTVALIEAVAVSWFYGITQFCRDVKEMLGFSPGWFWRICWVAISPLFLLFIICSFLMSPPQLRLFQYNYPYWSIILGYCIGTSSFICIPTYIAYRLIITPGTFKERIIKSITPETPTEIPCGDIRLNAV
SMILES,Activity [1],inhibition (Rattus norvegicus) [%],inhibition [2] [%],inhibition [3] [%],inhibition (INH) (Cytochrome P450 2C9),inhibition [4] [%],inhibition [5] [%],Ki [6] [nM],inhibition [7] [%],inhibition [8] [%],inhibition (INH) [9],inhibition [10] [%],inhibition [11] [%],Activity (Mus musculus),inhibition [12] [%],inhibition [13] [%],inhibition [14] [%],inhibition [15] [%],inhibition [16] [%]
CNC(=O)OCC[C@H]1C[C@@H]1c1cncc(OC[C@@H]2CCN2)c1,inactive,2,69.6,-2.7,<= 25%,14.1,30.5,441,-8.7,6.3,<= 25%,,,,,,,,
OCC[C@H]1C[C@@H]1c1cncc(OC[C@@H]2CCN2)c1,inactive,29.2,,,<= 25%,-4.5,41.4,,-4.4,2.4,<= 25%,4.7,29.1,Active,5.6,9.1,-3.4,34.2,42.7
COCC[C@H]1C[C@@H]1c1cncc(OC[C@@H]2CCN2)c1,inactive,26.6,-0.2,3.4,<= 25%,8.6,-4.8,50.2,-1.1,33.8,<= 25%,-5.9,30.5,Active,1.2,5.1,-2,43.7,39.3
